From PubChem BioAssay
Rows were chosen to be rich in hits. Some 2.1% of all compounds tested hit in one or more screens of this group.
CXCR6 block: blocks human CXCR6 beta-arrestin recruitment; O00574; CHO-K1 PathHunter CXCR6 beta-arrestin, luminescence; inhibition, % at 20 µM; hit rate 0.36% among 360,000; AID 602244; in the data active = inhibition above about 34%, passing the limit was not always enough;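 also: antagonist mode with CXCL16 agonist at 10 nM final; 0% = 10 nM CXCL16 with DMSO and 100% = unstimulated wells without agonist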
APJ agonist: agonists of human APJ apelin receptor; hit rate 0.11% among 330,000; CHO-K1 APJ PathHunter beta-arrestin, luminescence; 0% DMSO wells, 100% apelin; activation, % at 20 µM; AID 2520; P35414;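 active = activation more than six SD over the plate average, tested at 20 µM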;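 also: 0% = DMSO alone and 100% = apelin-13 at 10 nM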
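Material: engineered CHO-K1 APJ arrestin reporter cells; amount: 1000 CHO-K1 reporter cells seeded per well; incubation: compound stimulation 90 min at 25 °C, detection 60 min; signal: luminescent beta-gal fragment complementation, chemiluminescent substrate; read-out basis: APJ agonist activity; controls: DMSO-only wells as negative, 10 nM Apelin-13 as positive control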
EBI2 block: blocks human EBI2 receptor beta-arrestin signaling; P32249; EBI2 beta-arrestin recruitment, luminescence, 7a,25-OHC stimulated; inhibition, % at 5 µM; hit rate 0.81% among 360,000; in the data active = inhibition above about 38%;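 also: enzyme fragment complementation signal reports receptor beta-arrestin coupling in cells; 0% = agonist plus DMSO wells and 100% = wells without agonist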
CCR6 antagonist: blocks CCL20-driven beta-arrestin recruitment at human CCR6; P51684; CHO-K1 CCR6 PathHunter beta-arrestin, luminescence, CCL20-stimulated; inhibition, % at 20 µM; hit rate 0.49% among 340,000;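 active = compounds whose inhibition of the agonist-driven luminescence signal at 20 µM reaches about 50%, limit read from the data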;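 also: cells stimulated with CCL20 at 14 nM final; plate controls were DMSO with CCL20 for no effect and DMSO without agonist for full effect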
HTR2A ag: mouse HTR2A agonism via beta-arrestin recruitment. P35363. CHO-K1 mHTR2A beta-arrestin complementation, luminescence; percent of 30 µM serotonin response. activation, % at 7.6 µM. hit rate 0.66% among 360,000. AID 624169;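 active = activation above a run cutoff, the mean activation of all tested compounds plus 3 SD, cut at about 14% in these data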;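 also: 0% = plate median of compound wells and 100% = 30 µM serotonin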
APJ antag: blocks the human apelin receptor APJ; P35414; hit rate 0.32% among 330,000; CHO-K1 APJ beta-arrestin complementation, luminescence; AID 2521; inhibition, % at 20 µM;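 active = inhibition above about 40% at 20 µM, limit read from the data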;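 also: cells challenged with 10 nM apelin-13 agonist together with compound; plate controls were apelin-13 plus DMSO wells for no effect and DMSO wells lacking apelin-13 for full effect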
OPRM1 ag: OPRM1 agonism in mouse HTR2A counterscreen; shares compounds with HTR2A ag; U2OS OPRM1 beta-arrestin PathHunter, luminescence; DMSO 0%, DAMGO 9.3 µM 100%; activation, % at 9.3 µM; hit rate 5.3% among 2,300;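 active = mean activation above the mean of DMSO-only wells plus 3 SD, cut at about 0.5% in these data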
Target sequence (P35372 whole entry, looked up): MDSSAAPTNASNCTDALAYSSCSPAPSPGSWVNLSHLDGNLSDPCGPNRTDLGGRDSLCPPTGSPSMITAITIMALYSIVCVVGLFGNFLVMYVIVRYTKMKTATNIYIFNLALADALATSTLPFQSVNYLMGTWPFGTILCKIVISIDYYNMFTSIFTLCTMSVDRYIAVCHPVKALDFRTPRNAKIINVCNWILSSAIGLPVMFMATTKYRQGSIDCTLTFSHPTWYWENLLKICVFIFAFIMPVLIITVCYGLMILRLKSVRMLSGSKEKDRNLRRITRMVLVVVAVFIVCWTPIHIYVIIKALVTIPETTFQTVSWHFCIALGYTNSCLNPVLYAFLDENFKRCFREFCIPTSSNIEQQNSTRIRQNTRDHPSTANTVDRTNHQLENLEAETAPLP
HTR2A ag conf: mouse HTR2A agonism confirmed. shares compounds with HTR2A ag. CHO-K1 PathHunter beta-arrestin recruitment, luminescence; DMSO 0%, 30 µM serotonin 100%. activation, % at 7.6 µM. hit rate 19% among 2,300. AID 624381;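 active = mean activation across triplicates above the hit threshold derived in the original primary screen, cut at about 15% in these data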
An asterisk follows results filed as active; / = no result given.

SMILES	CXCR6 block	APJ agonist	EBI2 block	CCR6 antagonist	HTR2A ag	APJ antag	OPRM1 ag	HTR2A ag conf
Cc1cc(NC(=O)CSc2nnc(-c3ccc(S(=O)(=O)N4CCCC4)cc3)n2C)no1	1	-1	2	1	18*	17	-1	-5
CCCCNC(=O)c1nc(-c2cc3ccccc3[nH]2)oc1-c1cccc(C(F)(F)F)c1	/	/	11	/	16*	/	0.7*	12
CCOC(=O)c1ccccc1NC(=O)c1ccc2c(SCC(=O)O)c3c(nc2c1)CCCC3	2	-3	-2	8	15*	15	-1	-1
CC(=O)c1ccc(C(=O)N2CCC(n3nccc3NC(=O)C3CC3)CC2)cc1	1	-4	-17	9	5	12	/	/
O=C(Nc1ccccc1C(F)(F)F)c1cnccn1	-6	2	-7	-1	19*	6	-1	2
CN(C)/C=C1/C(=O)N(c2ccc([N+](=O)[O-])cc2)N=C1c1ccccc1	/	-1	/	/	/	6	/	/
N#CCc1ccc(-c2cccc3nccn23)cc1	-3	/	-1	/	0	/	/	/
Cc1cc(Cl)ccc1NC(=O)CN1C(=O)C(=O)N(C2CCCC2)C1=O	-6	-4	-11	10	5	-54	/	/
CC(C)(Cc1ccccc1)/[N+]([O-])=C\c1ccc(C(F)(F)F)cc1	-7	32	7	14	0	-168	/	/
CC(C)C[C@H]1C(=O)N2CCC[C@H]2[C@]2(O)O[C@](NC(=O)C3C=C4c5cccc6[nH]c(Br)c(c56)C[C@H]4N(C)C3)(C(C)C)C(=O)N12 (stereo partly drawn)	-2	4	90*	2	48*	-3	0	174*
COc1ccc2[nH]c3c(c2c1)CCN1C(=O)C(CC(=O)NCCN2CCOCC2)C[C@H](C(=O)N2CCOCC2)[C@@]31C (stereo partly drawn)	1	/	2	2	1	/	/	/
O=C(NCCc1ccc(F)cc1)C1CCN(C(=O)Nc2ccccc2)CC1	3	-4	7	8	-6	-49	/	/
O=C(NCc1ccccn1)c1ccccc1OCc1ccccc1Cl	6	/	4	/	24*	/	0	-6
CCCN(CCC)CC(=O)NCC1(c2ccccc2)CCOCC1	2	4	10	5	17*	3	0.5*	5
C[C@@H](C(=O)OCC(=O)c1ccc(F)c(F)c1)N1C(=O)C2CCCCC2C1=O (stereo partly drawn)	-5	-2	-11	8	-2	11	/	/
CCc1c(C)nc(N2CCN(c3ccccc3F)CC2)[nH]c1=O	7	-2	-5	1	20*	6	0.9*	4
CC(C)N=c1scc(-c2cccs2)n1/N=C/c1ccc(O)c(O)c1O	-1	1	-12	24	15*	-39	1.1*	18*
COc1cccc(OCC(=O)N2CCC3(CC2)CC(=O)c2ccccc2O3)c1	5	-7	36	12	2	4	/	/
COc1ccc([N+](=O)[O-])cc1NC(=O)C(C)NNC(=O)c1cccc([N+](=O)[O-])c1 (stereo not drawn)	-3	2	1	7	0	-7	/	/
COc1ccc(NC(=S)NC(NC(=O)CCl)C(Cl)(Cl)Cl)c([N+](=O)[O-])c1 (stereo not drawn)	-4	2	-12	-20	-1	-7	/	/
CC(=O)N1CCN(C(=O)c2ccc(Cl)c(NC(=O)c3cccs3)c2)CC1	4	-2	-3	2	15*	10	-1	-3
Cn1ncc(Br)c1NC(=O)Nc1ccccc1	-10	0	4	-11	14*	-18	1.0*	8
O=C(CCCN1C(=O)CSc2ncccc21)N1CCN(Cc2ccccc2)CC1	-4	-4	1	-10	107*	2	-1	-5
O=C(CN(c1ccc(F)cc1)S(=O)(=O)c1ccc2c(c1)OCCO2)N1CCOCC1	-2	-2	-2	4	25*	-86	-1	-2
Cc1ccn2cc(CNS(=O)(=O)c3ccc4c(c3)OCCO4)nc2c1	-1	0	-2	1	26*	-5	0	2
SMILES	CXCR6 block	APJ agonist	EBI2 block	CCR6 antagonist	HTR2A ag	APJ antag	OPRM1 ag	HTR2A ag conf
O=C(NC1CCCCC1)C(C1CC1)n1c(=O)c(-c2ccco2)nc2ccccc21 (stereo not drawn)	/	/	11	/	16*	/	-1	-3
CCCn1c(O)c(N=NC(=O)c2cccnc2)c2cc(Br)ccc21	6	-1	-8	22	2	8	/	/
CO[C@H]1CN(C)C(=O)c2ccc(NC(=O)C3CCC3)cc2OC[C@H](C)N(Cc2ccccn2)C[C@@H]1C	/	/	-10	/	2	/	/	/
c1ccc(N2CCN(Cc3ccsc3)CC2)nc1	-3	1	-16	8	35*	-25	-1	102*
Cc1[nH]c2ccccc2c1C(c1ccccn1)N1CCC(C(N)=O)CC1 (stereo not drawn)	-4	-6	-1	3	17*	22	0	-5
CC(C)c1cc(C(F)(F)F)n2nc(C(=O)Nc3ccc(-n4cnnn4)cc3)cc2n1	-6	-2	-7	11	1	16	/	/
O=C(COC(=O)Cc1ccc(F)cc1)NC(=O)NC1CCCC1	-2	-1	-8	4	-5	4	/	/
Cc1nc2c([nH]1)C1(CCN(Cc3ccccc3)CC1)C(C#N)=C(N)O2	5	2	4	6	33*	10	0	0
Cc1cc(N2CCN(c3nc4ccccc4s3)CC2)n2ncnc2n1	-3	9	-5	-6	22*	-3	0	4
O=C(c1ccc(-c2ccccc2)cc1)N1CCN(c2ccccc2)CC1	0	-4	18	14	-5	10	/	/
Cc1ccc(-c2cc(-c3ccco3)c3c(N)c(C(=O)NN)oc3n2)cc1	7	0	0	5	15*	-19	0	0
CC1CCN=C(N)S1 (stereo not drawn)	-5	-4	5	0	16*	3	0	0
Cc1[nH]c2ccccc2c1NC(=O)CN1CCN(C(=O)c2ccco2)CC1	-12	-1	-8	3	22*	-15	-1	81*
Cn1c(=O)c2c(nc(N/N=C/c3ccc(OC(=O)c4ccco4)cc3)n2Cc2ccc(F)cc2)n(C)c1=O	3	7	19	12	-1	-22	/	/
